# Results from different studies.
# Compare with care: the assays were run in different laboratories.
SMILES,test,test system,conditions,measurement,value
CN[C@H](CC(C)C)C(=O)N[C@H]1C(=O)N[C@@H](CC(N)=O)C(=O)N[C@H]2C(=O)NC3C(=O)N[C@H](C(=O)N[C@H](C(=O)NCCC[N+](C)(C)C)c4cc(O)cc(O)c4-c4cc3ccc4O)[C@H](O)c3ccc(c(Cl)c3)Oc3cc2cc(c3OC2OC(CO)C(O)[C@H](O)[C@@H]2O[C@H]2CC(C)(NCc3ccc(-c4ccc(Cl)cc4)cc3)[C@H](O)[C@H](C)O2)Oc2ccc(cc2Cl)[C@H]1O (some centres unmarked),,"mouse, plasma","intravenous, 10 mg/kg",Vd,1.25 L/kg
Cc1nonc1Cn1nnc2c(N3CC[C@H](O)C3)nc(C(C)(C)C)nc21,,"C57BL/6 mouse, plasma",intravenous,Vd,4.1 L/kg
Nc1ncnc2c1ncn2[C@@H]1O[C@@H]2COP(=O)([S-])O[C@@H]3[C@H](O)[C@@H](COP([O-])(=S)O[C@H]2[C@H]1O)O[C@H]3n1cnc2c(N)ncnc21.[Na+].[Na+] (some centres unmarked),"chemical stability, HPLC","bovine, serum",,half-life,67 h
C=CCNc1c(O)cc2c(O)c1C[C@@H](C)C[C@H](OC)[C@H](O)[C@@H](C)/C=C(\C)[C@H](OC(N)=O)[C@@H](OC)/C=C\C=C(/C)C(=O)N2,,"human, plasma","intravenous, 400 mg/m², patients, infusion",half-life,2.27 h
Cc1nc([C@@](C)(CC2CC2)NC(=O)c2cc(OCC(F)(F)F)c(C3CC3)cn2)no1,,"C57BL/6 mouse, plasma",intravenous,Vd,4 L/kg
CCCCCCCC(=O)NC[C@H](NC(=O)[C@H](CO)NC(=O)CN)C(=O)N[C@@H](Cc1ccccc1)C(=O)N[C@@H](CC(C)C)C(=O)N[C@@H](CO)C(=O)N1CCC[C@H]1C(=O)N[C@@H](CCC(=O)O)C(=O)O,chemical stability,PBS,"1 mM, 24 h, pH 7.4",compound remaining,100%
COc1cc(C(=O)NC2CCN(C)CC2)c(F)cc1Nc1ncc(C(F)(F)F)c(Oc2cccc3c2C(=O)N(C)C3)n1,,"human, plasma","oral, 25 mg, multiple doses, once daily, patients",half-life,27.9 h
COc1ccc(NC(=O)N2CCCCN3[C@H](CN(C)C)[C@H](c4ccc(C#Cc5ccccc5)cc4)[C@@H]3C2)cc1,,"mouse, plasma",intravenous,Vd,29 L/kg
CCN(CC)CCCC[C@H](NC(=O)[C@H](CC(C)C)NC(=O)[C@H](C)NC(=O)[C@H](Cc1ccccc1)NC(=O)c1ccc(C(C)(C)C)cc1)C(=O)N[C@@H](CO)C(=O)OC,,"male Swiss mouse, blood","intravenous, 3 mg/kg",Vd,0.19 L/kg
CC(=C/C=C/C(C)=C/C(=O)O)/C=C1\CCCc2ccccc21,,"human, plasma","oral, 10 mg, single dose, fasted, healthy volunteers",half-life,5.76 h
N=C(N)NCCC[C@@H](NC(=O)[C@@H](N)Cc1ccccc1)C(=O)N[C@@H](Cc1ccccc1)C(=O)N[C@@H](CCCCN)C(N)=O,,"human, plasma","subcutaneous, 25 mg, multiple doses, once daily, patients",half-life,4 h
